Assay results reported in ChEMBL document CHEMBL1155661, “Bioactive steroids from the whole herb of Euphorbia chamaesyce” (J Nat Prod, 2000).

What was measured:
Type in all cases: cell-based
[1] = test system: Raji; assay: Inhibition of 12-O-tetradecanoylphorbol-13-acetate induced EBV-early antigen activation in human Raji cells assessed as EA induction at 10 molar ratio by immunofluorescence assay relative to TPA; set-up: scale not given: the % may be the effect or the level left; conditions: human gammaherpesvirus 4
Method in brief: (§1)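 Cells at 1 × 10⁶/mL were incubated 48 h at 37 °C with n-butyric acid (4 mM) and TPA (32 pmol, 20 ng/mL) in DMSO, plus compound in DMSO dosed as mol ratio to TPA. EA-positive cells in smears were detected by indirect immunofluorescence with high-titer EBV-EA-positive nasopharyngeal carcinoma patient sera. At least 500 cells were counted, experiments were run twice, and values are expressed relative to TPA alone (100%).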

[2] = test system: Raji; assay: Inhibition of 12-O-tetradecanoylphorbol-13-acetate induced EBV-early antigen activation in human Raji cells assessed as EA induction at 100 molar ratio by immunofluorescence assay relative to TPA; set-up: scale not given: the % may be the effect or the level left; conditions: human gammaherpesvirus 4; method in brief: as §1
[3] = test system: Raji; assay: Inhibition of 12-O-tetradecanoylphorbol-13-acetate induced EBV-early antigen activation in human Raji cells assessed as EA induction at 500 molar ratio by immunofluorescence assay relative to TPA; set-up: scale not given: the % may be the effect or the level left; conditions: human gammaherpesvirus 4; method in brief: as §1
[4] = test system: Raji; assay: Inhibition of 12-O-tetradecanoylphorbol-13-acetate induced EBV-early antigen activation in human Raji cells assessed as EA induction at 1000 molar ratio by immunofluorescence assay relative to TPA; set-up: scale not given: the % may be the effect or the level left; conditions: human gammaherpesvirus 4; method in brief: as §1
[5] = Cytotoxicity against human Raji cells assessed as cell viability at 1000 molar ratio; conditions: read-out: Activity

SMILES	Activity [1]	Activity [2]	Activity [3]	Activity [4]	viability at 1000 molar ratio [5]
C=C(CC[C@@H](C)[C@H]1CC[C@@]2(C)C3=C(CC[C@]12C)[C@@]1(C)CC[C@H](O)[C@@H](C)[C@@H]1CC3)C(C)C [OBTUSIFOLIOL]	95.8%	77.4%	30.2%	0%	70%
C=C(CC[C@@H](C)[C@H]1CC[C@@]2(C)C3=CC[C@H]4[C@H](C)[C@@H](O)CC[C@]4(C)C3=CC[C@]12C)C(C)C	92.4%	74.9%	27.3%	0%	70%
C=C(CC[C@@H](C)[C@H]1CC[C@@]2(C)C3=C(C(=O)C[C@]12C)[C@@]1(C)CC[C@H](O)[C@@H](C)[C@@H]1CC3)C(C)C	92.8%	72.4%	23.6%	0%	70%
C=C(CC[C@@H](C)[C@H]1CC[C@@]2(C)C3=C(C(=O)C[C@]12C)[C@@]1(C)CC[C@H](O)[C@@H](C)[C@@H]1CC3=O)C(C)C	91.9%	70.4%	22.5%	0%	70%
CC1(C)CC[C@]2(C(=O)O)CC[C@]3(C)C(=CC[C@@H]4[C@@]5(C)CC[C@H](O)C(C)(C)[C@@H]5CC[C@]43C)[C@@H]2C1 [OLEANOLIC_ACID]	93.7%	72.5%	22.4%	12.7%	70%
